Results on five compounds are retold here after ChEMBL document CHEMBL1147656, “Biological evaluation of bishydroxymethyl-substituted cage dimeric 1,4-dihydropyridines as a novel class of p-glycoprotein modulating agents in cancer cells” (J Med Chem, 2006).

One data set relates to L5178Y. In words: Cytotoxicity against mouse L5178Y cell line. It counts as functional, cell-based. The gist of the method: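 MTT assay on L5178Y mouse T-lymphoma parental cells or the L5178YvMDR (mdr1-transfected) subline. Compound-treated cells cultured 48 h at 37 °C under 5% CO2. MTT added (0.5 mg/mL final) for another 4 h at 37 °C. Formazan dissolved in 10% SDS in 0.01 M HCl overnight, then absorbance read. Absorbance corrected for cell control and compound, IC50 taken from sigmoidal curve. Mean of two determinations.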

Data set [1] concerns the target T1, ATP-dependent translocase ABCB1 (Homo sapiens, UniProt P08183). In words: Inhibition of P-glycoprotein. Summed up: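 Rhodamine 123 uptake in L5178YvMDR mouse T-lymphoma cells and the parental line, 2 × 10⁶ cells/mL in serum-free McCoy's 5A. Compound preincubated 10 min at room temperature, then rhodamine 123 (5.2 µM final) added for 20 min at 37 °C. Cells washed twice in PBS and 1 × 10⁴ cells read by flow cytometry. IC50 taken from sigmoidal curve of fluorescence activity ratio versus concentration. Mean of two determinations.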

For data set [2], the target named is T1, ATP-dependent translocase ABCB1. The data set can be described thus: Ratio of rhodamine123 uptake in MDR1 transfected cells vs parental L5178Y cells at 30 uM. In kind it is functional, cell-based. As to conditions: mouse. Summed up: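 Fluorescence activity ratio at 30 µM compound. L5178Y parental and L5178YvMDR cells (2 × 10⁶/mL, serum-free McCoy's 5A) preincubated 10 min at room temperature with compound, then rhodamine 123 (5.2 µM final) added for 20 min at 37 °C. After two PBS washes, 1 × 10⁴ cells read by flow cytometry. Ratio calculated from uptake in treated versus untreated control cells. Mean of two determinations.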

T1 sequence (P08183 whole entry): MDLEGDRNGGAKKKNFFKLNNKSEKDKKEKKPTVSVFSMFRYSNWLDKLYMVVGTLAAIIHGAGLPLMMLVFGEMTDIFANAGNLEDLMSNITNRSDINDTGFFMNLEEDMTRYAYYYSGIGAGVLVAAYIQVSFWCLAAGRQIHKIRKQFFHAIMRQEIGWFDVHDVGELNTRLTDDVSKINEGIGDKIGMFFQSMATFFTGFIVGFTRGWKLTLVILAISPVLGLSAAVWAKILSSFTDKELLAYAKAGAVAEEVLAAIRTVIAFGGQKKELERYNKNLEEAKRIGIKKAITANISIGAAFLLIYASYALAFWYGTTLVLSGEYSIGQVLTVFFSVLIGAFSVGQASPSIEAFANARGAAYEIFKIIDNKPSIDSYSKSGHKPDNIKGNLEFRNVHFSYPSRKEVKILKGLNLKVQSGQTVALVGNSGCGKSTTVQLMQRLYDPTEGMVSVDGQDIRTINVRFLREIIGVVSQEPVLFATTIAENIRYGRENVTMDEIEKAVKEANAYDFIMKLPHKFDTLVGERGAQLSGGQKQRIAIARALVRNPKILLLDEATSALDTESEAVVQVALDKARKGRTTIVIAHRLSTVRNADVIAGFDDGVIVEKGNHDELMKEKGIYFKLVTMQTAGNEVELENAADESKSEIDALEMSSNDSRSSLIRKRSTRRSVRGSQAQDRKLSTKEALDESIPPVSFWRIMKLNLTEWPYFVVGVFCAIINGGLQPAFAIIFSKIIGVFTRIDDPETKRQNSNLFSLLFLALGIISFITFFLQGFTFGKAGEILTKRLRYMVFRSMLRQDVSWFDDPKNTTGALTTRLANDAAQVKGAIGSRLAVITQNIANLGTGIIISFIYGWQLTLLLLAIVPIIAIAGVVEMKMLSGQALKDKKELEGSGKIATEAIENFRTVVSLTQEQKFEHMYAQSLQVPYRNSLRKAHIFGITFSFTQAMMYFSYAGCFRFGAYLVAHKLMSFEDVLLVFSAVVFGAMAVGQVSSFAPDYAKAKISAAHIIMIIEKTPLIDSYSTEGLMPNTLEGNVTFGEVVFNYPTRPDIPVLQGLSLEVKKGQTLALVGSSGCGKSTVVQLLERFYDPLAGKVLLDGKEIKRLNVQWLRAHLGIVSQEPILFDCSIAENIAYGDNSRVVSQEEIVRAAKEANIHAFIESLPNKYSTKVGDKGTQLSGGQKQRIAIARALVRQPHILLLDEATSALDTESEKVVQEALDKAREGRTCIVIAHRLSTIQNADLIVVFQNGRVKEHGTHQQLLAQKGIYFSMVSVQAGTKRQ

Consider `CC(C)(C)OC(=O)N1C2C3C4N(C(=O)OC(C)(C)C)C5C(C1[C@]5(CO)[C@H]3c1ccccc1)[C@@H](c1ccccc1)[C@@]24CO`, for which the IC50 (as a rule, the concentration that gives 50% inhibition) was found to be 2.5 µM in the data set on L5178Y and 6.1 µM in data set [1]. Also, the Ratio in data set [2] is 33.
The like results for `O=C(Oc1ccccc1)N1C2C3C4N(C(=O)Oc5ccccc5)C5C(C1[C@]5(CO)[C@H]3c1ccccc1)[C@@H](c1ccccc1)[C@@]24CO` were, in that order, 12.7 µM, below 1 µM and 30.8.
Consider `OC[C@]12C3C4C1N(Cc1ccccc1)C1C(C(N3Cc3ccccc3)[C@]1(CO)[C@H]4c1ccccc1)[C@H]2c1ccccc1`, for which the IC50 was 11.9 µM with L5178Y and below 1 µM in data set [1]. The Ratio in data set [2] worked out at 26.5.
On to `CN1C2C3C4N(C)C5C(C1[C@]5(CO)[C@H]3c1ccccc1)[C@@H](c1ccccc1)[C@@]24CO`, for which the IC50 in the data set with L5178Y turned out to be 7.1 µM; in data set [1], 17.6 µM. Besides, the Ratio in data set [2] stood at 34.3.
`COC(=O)N1C2C3C4N(C(=O)OC)C5C(C1[C@]5(CO)[C@H]3c1ccccc1)[C@@H](c1ccccc1)[C@@]24CO` yielded an IC50 in data set [1] of 3.8 µM. Besides, the Ratio in data set [2] is on record as 21.6.
